Measurements reported in ChEMBL document CHEMBL4382258, “Design and Optimization of Sulfone Pyrrolidine Sulfonamide Antagonists of Transient Receptor Potential Vanilloid-4 with in Vivo Activity in a Pulmonary Edema Model” (J Med Chem, 2018).

Tests used:
[1] = Plasma concentration in Sprague-Dawley rat heart failure-induced pulmonary edema model at 0.07 ug/kg, iv bolus loading dose followed by 0.8 ug/kg/min, iv continuous infusion dose for 60 mins; type: ADME, organism-based; conditions: 7e-05 mg/kg
[2] = Clearance in Sprague-Dawley rat at 1 mg/kg, iv administered as 30 mins infusion by LC/MS/MS analysis; type: ADME, organism-based; conditions: in vivo
[3] = Plasma concentration in Sprague-Dawley rat heart failure-induced pulmonary edema model at 0.21 ug/kg, iv bolus loading dose followed by 2.3 ug/kg/min, iv continuous infusion dose for 60 mins; type: ADME, organism-based
[4] = Clearance adjusted for unbound fraction in Sprague-Dawley rat at 1 mg/kg, iv administered as 30 mins infusion by LC/MS/MS analysis; type: ADME, organism-based; conditions: in vivo, 0.5 h
[5] = MRT in Sprague-Dawley rat at 1 mg/kg, iv or 2 mg/kg, po by LC/MS/MS analysis; type: ADME, organism-based; conditions: in vivo
[6] = AUC (0 to t) in rat at 2.4 mg/kg, po; type: ADME, organism-based; conditions: in vivo
[7] = Dose normalized AUC (0 to t) in rat at 2.4 mg/kg, po; type: ADME, organism-based; conditions: in vivo
[8] = test system: Rattus norvegicus; experiment: Reversal of heart failure-induced pulmonary edema in Sprague-Dawley rat assessed as inhibition of GSK1016790A-induced increase in lung wet weight to body weight ratio at 0.21 ug/kg, iv bolus loading dose followed by 2.3 ug/kg/min, iv continuous infusion dose for 60 mins prior to agonist administration relative to control; type: functional
How it was run: (§1)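 Rats given vehicle or antagonist by i.v. infusion, then agonist GSK1016790A i.v. at 10 µg/kg/min for 10 min (100 µg/kg total). Edema scored as wet lung weight/body weight ratio against naïve animals; inhibition computed from the agonist response; mean ± SEM.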

[9] = AUC (0 to t) in rat at 98 mg/kg, po; type: ADME, organism-based; conditions: in vivo
[10] = Volume of distribution at steady state in Sprague-Dawley rat at 1 mg/kg, iv or 2 mg/kg, po by LC/MS/MS analysis; type: ADME, organism-based; conditions: in vivo, read-out: Vdss
[11] = target: Transient receptor potential cation channel subfamily M member 8 (Homo sapiens, UniProt Q7Z2W7); experiment: Antagonist activity at TRPM8 (unknown origin)
[12] = target: Transient receptor potential cation channel subfamily V member 1 (Homo sapiens, UniProt Q8NER1); experiment: Antagonist activity at TRPV1 (unknown origin)
[13] = Plasma concentration in Sprague-Dawley rat heart failure-induced pulmonary edema model at 0.02 ug/kg, iv bolus loading dose followed by 0.3 ug/kg/min, iv continuous infusion dose for 60 mins; type: ADME, organism-based; conditions: 2e-05 mg/kg
[14] = Oral bioavailability in Sprague-Dawley rat at 2 mg/kg by LC/MS/MS analysis; type: ADME, organism-based; conditions: in vivo
[15] = AUC (0 to t) in dog at 30 mg/kg, po; type: ADME, organism-based, Canis lupus familiaris; conditions: in vivo
[16] = test system: Rattus norvegicus; experiment: Reversal of heart failure-induced pulmonary edema in Sprague-Dawley rat assessed as inhibition of GSK1016790A-induced increase in lung wet weight to body weight ratio at 0.02 to 0.21 ug/kg, iv bolus loading dose followed by 0.3 to 2.3 ug/kg/min, iv continuous infusion dose for 60 mins prior to agonist administration; type: functional, organism-based; how it was run: as §1
[17] = target: Transient receptor potential cation channel subfamily A member 1 (Homo sapiens, UniProt O75762); experiment: Antagonist activity at TRPA1 (unknown origin)
[18] = target: Cytochrome P450 3A4 (Homo sapiens, UniProt P08684); experiment: Time dependent inhibition of CYP3A4 (unknown origin) up to 100 uM preincubated up to 15 mins followed by 7-benzyloxy-trifluoromethylcoumarin substrate and NADPH addition by fluorescence assay; type: ADME
[19] = Fraction unbound in Sprague-Dawley rat heart failure-induced pulmonary edema model at 0.02 to 0.21 ug/kg, iv bolus loading dose followed by 0.3 to 2.3 ug/kg/min, iv continuous infusion dose for 60 mins; type: ADME, organism-based; conditions: in vivo
[20] = target: Transient receptor potential cation channel subfamily V member 4 (Homo sapiens, UniProt Q9HBA0); experiment: Antagonist activity at human TRPV4 expressed in BHK/AC9 cells assessed as inhibition of GSK634775-induced […] pre-incubated for 10 mins followed by agonist addition by Fluo-4-AM dye-based FLIPR assay; type: cell-based
[21] = AUC (0 to t) in dog at 0.9 mg/kg, po; type: ADME, organism-based, Canis lupus familiaris; conditions: in vivo
[22] = Dose normalized AUC (0 to t) in dog at 0.9 mg/kg, po; type: ADME, organism-based, Canis lupus familiaris; conditions: in vivo
[23] = target: Transient receptor potential cation channel subfamily V member 4 (Rattus norvegicus, UniProt Q9ERZ8); experiment: Antagonist activity at rat TRPV4 expressed in BHK/AC9 cells assessed as inhibition of GSK634775-induced […] pre-incubated for 10 mins followed by agonist addition by Fluo-4-AM dye-based FLIPR assay; type: cell-based
[24] = target: Transient receptor potential cation channel subfamily M member 2 (Homo sapiens, UniProt O94759); experiment: Antagonist activity at TRPM2 (unknown origin)
Transient receptor potential cation channel subfamily M member 2, sequence (O94759 whole entry): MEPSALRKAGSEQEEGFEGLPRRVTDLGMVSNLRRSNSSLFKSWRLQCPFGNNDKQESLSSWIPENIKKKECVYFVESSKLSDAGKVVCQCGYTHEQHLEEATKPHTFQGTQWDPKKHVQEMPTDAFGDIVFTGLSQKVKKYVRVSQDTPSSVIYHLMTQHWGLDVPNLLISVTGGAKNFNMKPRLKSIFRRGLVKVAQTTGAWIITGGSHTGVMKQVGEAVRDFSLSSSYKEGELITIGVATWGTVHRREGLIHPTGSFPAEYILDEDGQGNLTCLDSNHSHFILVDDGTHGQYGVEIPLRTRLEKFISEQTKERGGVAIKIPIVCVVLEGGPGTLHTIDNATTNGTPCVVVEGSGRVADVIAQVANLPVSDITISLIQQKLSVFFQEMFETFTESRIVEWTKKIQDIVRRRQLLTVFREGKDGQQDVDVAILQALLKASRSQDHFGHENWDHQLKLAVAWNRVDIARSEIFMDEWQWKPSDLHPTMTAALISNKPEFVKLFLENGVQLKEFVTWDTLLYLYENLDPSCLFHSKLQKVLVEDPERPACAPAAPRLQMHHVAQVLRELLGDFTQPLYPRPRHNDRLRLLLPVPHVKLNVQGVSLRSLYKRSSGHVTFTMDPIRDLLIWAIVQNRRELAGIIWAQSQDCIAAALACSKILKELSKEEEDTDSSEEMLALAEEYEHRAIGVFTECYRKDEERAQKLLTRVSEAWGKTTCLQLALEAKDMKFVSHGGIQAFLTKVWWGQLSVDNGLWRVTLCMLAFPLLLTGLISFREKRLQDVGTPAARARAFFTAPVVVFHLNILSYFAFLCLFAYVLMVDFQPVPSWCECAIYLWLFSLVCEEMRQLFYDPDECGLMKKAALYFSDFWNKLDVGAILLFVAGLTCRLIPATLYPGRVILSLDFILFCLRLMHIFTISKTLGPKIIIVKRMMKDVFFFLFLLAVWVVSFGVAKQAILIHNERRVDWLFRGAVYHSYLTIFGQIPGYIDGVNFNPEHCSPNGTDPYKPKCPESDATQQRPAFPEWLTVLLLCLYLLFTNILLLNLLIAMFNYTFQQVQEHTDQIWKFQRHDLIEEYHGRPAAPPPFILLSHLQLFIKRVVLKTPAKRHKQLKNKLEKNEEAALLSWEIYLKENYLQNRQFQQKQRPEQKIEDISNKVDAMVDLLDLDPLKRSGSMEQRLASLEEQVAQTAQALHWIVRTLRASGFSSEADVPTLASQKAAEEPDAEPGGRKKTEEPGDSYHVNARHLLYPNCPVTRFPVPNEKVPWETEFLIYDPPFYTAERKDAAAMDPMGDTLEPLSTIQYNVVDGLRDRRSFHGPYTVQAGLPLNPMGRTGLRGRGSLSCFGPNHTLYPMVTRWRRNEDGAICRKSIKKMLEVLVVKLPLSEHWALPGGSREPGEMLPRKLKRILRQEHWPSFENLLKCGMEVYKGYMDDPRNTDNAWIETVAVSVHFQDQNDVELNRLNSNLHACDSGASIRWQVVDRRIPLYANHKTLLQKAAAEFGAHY

Transient receptor potential cation channel subfamily A member 1, sequence (O75762 whole entry): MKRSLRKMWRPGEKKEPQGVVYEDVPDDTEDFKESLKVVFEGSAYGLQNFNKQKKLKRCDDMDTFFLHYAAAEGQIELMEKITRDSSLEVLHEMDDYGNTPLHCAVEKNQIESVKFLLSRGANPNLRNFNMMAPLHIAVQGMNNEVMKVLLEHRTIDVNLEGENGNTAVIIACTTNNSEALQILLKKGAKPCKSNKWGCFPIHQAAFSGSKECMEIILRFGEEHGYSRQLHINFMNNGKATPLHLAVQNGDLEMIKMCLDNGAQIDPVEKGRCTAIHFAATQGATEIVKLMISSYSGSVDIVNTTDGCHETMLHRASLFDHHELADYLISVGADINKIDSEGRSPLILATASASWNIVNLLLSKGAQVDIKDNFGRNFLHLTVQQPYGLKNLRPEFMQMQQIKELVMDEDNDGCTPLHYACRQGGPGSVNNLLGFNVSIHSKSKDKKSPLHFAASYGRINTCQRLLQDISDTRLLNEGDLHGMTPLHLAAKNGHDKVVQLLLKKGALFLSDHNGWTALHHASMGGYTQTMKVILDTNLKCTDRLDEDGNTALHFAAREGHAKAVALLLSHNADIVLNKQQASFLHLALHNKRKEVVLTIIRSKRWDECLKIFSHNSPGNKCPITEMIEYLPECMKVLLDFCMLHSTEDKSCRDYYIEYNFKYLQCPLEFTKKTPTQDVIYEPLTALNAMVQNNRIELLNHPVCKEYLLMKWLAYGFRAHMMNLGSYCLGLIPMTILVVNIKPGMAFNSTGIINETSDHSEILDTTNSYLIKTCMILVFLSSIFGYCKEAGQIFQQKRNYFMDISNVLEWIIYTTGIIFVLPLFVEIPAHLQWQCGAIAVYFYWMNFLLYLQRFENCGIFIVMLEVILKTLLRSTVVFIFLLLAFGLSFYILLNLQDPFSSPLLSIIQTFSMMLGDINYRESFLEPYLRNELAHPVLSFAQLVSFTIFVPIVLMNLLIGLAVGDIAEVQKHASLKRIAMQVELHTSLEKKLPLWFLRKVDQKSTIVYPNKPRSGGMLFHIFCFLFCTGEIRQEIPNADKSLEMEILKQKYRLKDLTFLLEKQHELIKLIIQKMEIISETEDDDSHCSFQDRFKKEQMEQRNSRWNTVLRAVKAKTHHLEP
Transient receptor potential cation channel subfamily M member 8, sequence (Q7Z2W7 whole entry): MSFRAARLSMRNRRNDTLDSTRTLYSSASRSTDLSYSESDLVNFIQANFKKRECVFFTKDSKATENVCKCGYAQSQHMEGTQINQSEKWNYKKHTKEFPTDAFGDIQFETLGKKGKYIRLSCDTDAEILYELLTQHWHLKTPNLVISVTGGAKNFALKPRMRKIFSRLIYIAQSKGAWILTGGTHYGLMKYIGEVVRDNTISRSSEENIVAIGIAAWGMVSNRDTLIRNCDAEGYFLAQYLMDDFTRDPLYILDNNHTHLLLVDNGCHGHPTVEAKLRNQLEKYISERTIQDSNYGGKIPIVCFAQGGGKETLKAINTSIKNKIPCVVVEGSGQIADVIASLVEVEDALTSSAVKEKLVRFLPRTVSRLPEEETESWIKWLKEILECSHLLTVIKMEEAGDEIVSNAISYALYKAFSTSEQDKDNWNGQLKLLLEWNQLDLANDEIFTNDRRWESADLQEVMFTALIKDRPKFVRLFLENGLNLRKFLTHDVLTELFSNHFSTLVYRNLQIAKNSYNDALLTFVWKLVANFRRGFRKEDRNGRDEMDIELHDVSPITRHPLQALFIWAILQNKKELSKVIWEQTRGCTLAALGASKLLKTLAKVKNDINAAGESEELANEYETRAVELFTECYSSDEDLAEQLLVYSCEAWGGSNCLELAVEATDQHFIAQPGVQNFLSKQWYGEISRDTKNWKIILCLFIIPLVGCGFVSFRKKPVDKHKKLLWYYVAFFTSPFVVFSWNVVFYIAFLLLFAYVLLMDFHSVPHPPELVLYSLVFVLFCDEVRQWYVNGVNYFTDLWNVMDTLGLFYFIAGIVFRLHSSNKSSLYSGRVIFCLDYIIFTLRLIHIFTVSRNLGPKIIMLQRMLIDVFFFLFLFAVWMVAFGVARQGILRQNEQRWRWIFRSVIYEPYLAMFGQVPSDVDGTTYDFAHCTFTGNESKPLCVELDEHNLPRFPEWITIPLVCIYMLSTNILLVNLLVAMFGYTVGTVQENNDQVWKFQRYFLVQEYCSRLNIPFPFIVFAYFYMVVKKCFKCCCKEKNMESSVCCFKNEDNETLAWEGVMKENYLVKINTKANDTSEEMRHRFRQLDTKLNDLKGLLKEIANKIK
Cytochrome P450 3A4, sequence (P08684 whole entry, the tested form may be a part): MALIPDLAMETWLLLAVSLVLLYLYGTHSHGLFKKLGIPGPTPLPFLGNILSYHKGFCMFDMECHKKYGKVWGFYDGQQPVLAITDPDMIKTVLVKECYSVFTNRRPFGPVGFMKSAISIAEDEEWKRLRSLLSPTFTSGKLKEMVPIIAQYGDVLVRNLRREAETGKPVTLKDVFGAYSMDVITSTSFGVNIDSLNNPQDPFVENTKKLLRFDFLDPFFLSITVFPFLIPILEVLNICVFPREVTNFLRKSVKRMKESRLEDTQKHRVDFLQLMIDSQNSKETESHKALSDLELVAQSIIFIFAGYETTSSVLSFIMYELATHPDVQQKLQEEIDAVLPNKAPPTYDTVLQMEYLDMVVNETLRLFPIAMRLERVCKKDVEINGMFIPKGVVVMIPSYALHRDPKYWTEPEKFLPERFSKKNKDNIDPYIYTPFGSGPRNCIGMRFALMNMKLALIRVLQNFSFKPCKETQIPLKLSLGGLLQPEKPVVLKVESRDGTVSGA
Transient receptor potential cation channel subfamily V member 4 (Homo sapiens, UniProt Q9HBA0), sequence (Q9HBA0 whole entry): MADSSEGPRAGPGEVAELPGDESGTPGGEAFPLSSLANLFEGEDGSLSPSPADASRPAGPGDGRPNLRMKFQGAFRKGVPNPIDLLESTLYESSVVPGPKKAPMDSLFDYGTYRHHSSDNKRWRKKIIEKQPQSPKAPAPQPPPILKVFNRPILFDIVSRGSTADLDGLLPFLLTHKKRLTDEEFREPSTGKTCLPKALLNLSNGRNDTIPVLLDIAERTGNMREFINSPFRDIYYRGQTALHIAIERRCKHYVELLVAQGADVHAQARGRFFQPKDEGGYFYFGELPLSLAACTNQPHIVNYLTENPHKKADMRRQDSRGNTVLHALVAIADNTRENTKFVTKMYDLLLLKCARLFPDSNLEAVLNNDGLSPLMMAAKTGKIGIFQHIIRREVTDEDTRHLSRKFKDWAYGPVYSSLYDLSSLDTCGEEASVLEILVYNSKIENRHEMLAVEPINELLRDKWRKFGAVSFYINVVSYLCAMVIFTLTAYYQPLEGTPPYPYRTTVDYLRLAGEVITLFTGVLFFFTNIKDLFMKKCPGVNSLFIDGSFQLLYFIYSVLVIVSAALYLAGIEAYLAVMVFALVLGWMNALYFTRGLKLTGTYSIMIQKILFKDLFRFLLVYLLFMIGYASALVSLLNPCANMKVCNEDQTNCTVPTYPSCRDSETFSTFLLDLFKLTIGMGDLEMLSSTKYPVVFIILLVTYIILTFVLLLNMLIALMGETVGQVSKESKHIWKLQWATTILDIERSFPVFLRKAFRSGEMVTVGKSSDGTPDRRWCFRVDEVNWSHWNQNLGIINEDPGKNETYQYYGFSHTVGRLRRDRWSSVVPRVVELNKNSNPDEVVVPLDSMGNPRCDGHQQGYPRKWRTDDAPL

- concentration at 1 h [1]: 52 nM
- clearance [2]: 49 mL/min/kg
- concentration at 1 h [3]: 152 nM
- CL free [4]: 12 mL/min/kg
- MRT [5]: 1.6 h
- AUC(0-t) [6]: 1100 ng·h/mL
- AUCt/dose [7]: 0.5 kg·h/L
- AUC(0-t) [9]: 40000 ng·h/mL
- Vd [10]: 4.5 L/kg
- IC50 [11]: > 30000 nM
- IC50 [12]: > 30000 nM
- concentration at 1 h [13]: 14 nM
- bioavailability [14]: 100%
- AUC(0-t) [15]: 90000 ng·h/mL
- IC50 [17]: > 30000 nM
- TDI [18]: Not Active
- fraction unbound at 1 h [19]: 0.042
- IC50 [20]: 3.2 nM
- AUC(0-t) [21]: 2500 ng·h/mL
- AUCt/dose [22]: 2.9 kg·h/L
- IC50 [23]: 4 nM
- IC50 [24]: > 30000 nM
Compound: N#Cc1ccc(S(=O)(=O)N2C[C@H](S(=O)(=O)c3ccc(Cl)cc3)[C@](O)(CO)C2)c(Cl)c1
- inhibition (INH) [8]: 99%
- fIC50 [16]: 0.3 nM
- IC50 ([16]; Rattus norvegicus, Sprague-Dawley): 33 nM
